Experiment [1] relates to Mus musculus. Description: Modulation of cataleptic behavior in Swiss-Webster mouse assessed as >10 sec latency along with flattened posture at 100 mg/kg, ip by bar test. The format is functional, organism-based. Also on record: dose 100 mg/kg. Put shortly:
(§1)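 Mice were given an intraperitoneal dose of 10 or 100 mg/kg and scored for catalepsy by bar test. A cannabinoid response was a latency >10 s, plus a qualitatively flattened posture and remaining motionless with eyes open. n=3 mice per treatment group, mean ± S.D.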

Experiment [2] deals with Cannabinoid receptor 1 (Mus musculus, UniProt P47746). Kind of experiment: Displacement of [3H]CP-55940 from CB1 receptor in mouse brain. Format: tissue-based. On the technique in general: In a radioligand displacement assay an active substance lowers the binding of a labelled ligand.
Chain of Cannabinoid receptor 1 (P47746 whole entry): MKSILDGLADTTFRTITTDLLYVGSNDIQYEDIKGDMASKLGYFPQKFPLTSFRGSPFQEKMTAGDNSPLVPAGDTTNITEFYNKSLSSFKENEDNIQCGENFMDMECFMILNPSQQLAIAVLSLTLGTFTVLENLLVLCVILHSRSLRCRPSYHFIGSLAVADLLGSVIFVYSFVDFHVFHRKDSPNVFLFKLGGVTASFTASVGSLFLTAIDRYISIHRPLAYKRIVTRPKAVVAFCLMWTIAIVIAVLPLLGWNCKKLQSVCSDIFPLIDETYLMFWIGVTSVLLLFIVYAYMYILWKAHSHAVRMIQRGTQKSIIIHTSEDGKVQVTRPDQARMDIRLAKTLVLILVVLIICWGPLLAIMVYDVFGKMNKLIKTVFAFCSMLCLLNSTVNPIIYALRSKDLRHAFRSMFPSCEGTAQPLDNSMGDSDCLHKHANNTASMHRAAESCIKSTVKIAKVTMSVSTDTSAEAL
The test system of experiment [3] is Mus musculus. Kind of experiment: Increase in Swiss-Webster mouse brain 2-arachidonoylglycerol level at 100 mg/kg, ip. Format: functional, organism-based. Further details: dose 100 mg/kg. In short, it runs like this: (§2)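 Mice received single intraperitoneal doses (10 or 100 mg/kg). Brain levels of 2-AG and arachidonic acid were then measured. Values are mean ± S.D., n=3 mice per treatment group.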

Experiment [4] relates to Mus musculus. Kind of experiment: Increase in Swiss-Webster mouse brain 2-arachidonoylglycerol level at 10 mg/kg, ip. The format is functional, organism-based. Also on record: dose 10 mg/kg. In short, it runs like this:
as §2

In experiment [5] the test system is Mus musculus. Description: Decrease in Swiss-Webster mouse brain arachidonic acid level at 100 mg/kg, ip. The format is functional, organism-based. Also on record: dose 100 mg/kg. In short, it runs like this:
as §2

Experiment [6] deals with T1, Fatty-acid amide hydrolase 1 (Mus musculus, UniProt O08914).
T1 sequence (O08914 whole entry): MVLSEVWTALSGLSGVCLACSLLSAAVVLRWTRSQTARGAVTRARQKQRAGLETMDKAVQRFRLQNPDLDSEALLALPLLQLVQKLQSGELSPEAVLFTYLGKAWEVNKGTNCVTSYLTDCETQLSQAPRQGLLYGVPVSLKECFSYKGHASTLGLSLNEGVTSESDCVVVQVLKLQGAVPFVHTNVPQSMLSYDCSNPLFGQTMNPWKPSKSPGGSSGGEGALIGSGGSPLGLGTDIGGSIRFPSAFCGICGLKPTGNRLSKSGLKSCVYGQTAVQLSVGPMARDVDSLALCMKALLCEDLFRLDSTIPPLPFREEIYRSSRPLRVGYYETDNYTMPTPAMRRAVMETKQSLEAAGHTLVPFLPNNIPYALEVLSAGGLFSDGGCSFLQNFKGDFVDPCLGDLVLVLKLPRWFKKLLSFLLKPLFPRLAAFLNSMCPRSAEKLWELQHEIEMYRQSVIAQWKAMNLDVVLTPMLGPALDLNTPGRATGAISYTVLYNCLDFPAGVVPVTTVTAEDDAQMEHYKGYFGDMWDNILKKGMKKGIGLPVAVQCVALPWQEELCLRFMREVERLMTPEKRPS
Description: Inhibition of FAAH-mediated [3H]anandamide hydrolysis in mouse brain. Format: tissue-based.

Experiment [7] deals with Mus musculus. Description: Decrease in Swiss-Webster mouse brain arachidonic acid level at 10 mg/kg, ip. Format: functional, organism-based. Also on record: dose 10 mg/kg. Put shortly: as §2
Experiment [8] deals with Mus musculus. Description: Modulation of cataleptic behavior in Swiss-Webster mouse assessed as >10 sec latency along with flattened posture and open eyes at 10 mg/kg, ip by bar test. The format is functional, organism-based. Also on record: dose 10 mg/kg. Put shortly:
as §1

For experiment [9], the target named is T2, Monoglyceride lipase (Mus musculus, UniProt O35678).
T2 sequence (O35678 whole entry): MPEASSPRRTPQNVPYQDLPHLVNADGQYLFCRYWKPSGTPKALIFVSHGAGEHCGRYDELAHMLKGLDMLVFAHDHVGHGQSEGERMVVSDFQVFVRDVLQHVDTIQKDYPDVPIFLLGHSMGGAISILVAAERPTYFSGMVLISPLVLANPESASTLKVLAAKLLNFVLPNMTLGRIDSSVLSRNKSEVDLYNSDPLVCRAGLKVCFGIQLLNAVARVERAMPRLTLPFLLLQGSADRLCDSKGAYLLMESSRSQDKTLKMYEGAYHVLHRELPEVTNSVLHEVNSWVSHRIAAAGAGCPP
Description: Inhibition of MAGL-mediated 2-arachidonoylglycerol hydrolysis in mouse brain. The format is tissue-based.

The target in experiment [10] is Cannabinoid receptor 1 (Mus musculus) (UniProt P47746). Description: Displacement of [3H]CP-55940 from CB1 receptor in mouse brain at 100 nM. Format: tissue-based.
Chain of Cannabinoid receptor 1 (Mus musculus) (P47746 whole entry): as the sequence (P47746 whole entry) above
For experiment [11] the target is unchanged. Kind of experiment: Displacement of [3H]CP-55940 from mouse CB1 receptor expressed in HEK293 cells up to 100,000 nM. Format: cell-based.

The values below come from ChEMBL document CHEMBL1151798, “Monoacylglycerol lipase regulates 2-arachidonoylglycerol action and arachidonic acid levels” (Bioorg Med Chem Lett, 2008).

Broadly, the IC50 is the point on the concentration scale where inhibition reaches its midpoint.

Active and inactive are the calls of the source. The calls are words filed in the database; no cut-off is given here.

Turning to `CCCCCCCCCCCCP(=O)(OCC)Oc1nc(Cl)c(Cl)cc1Cl` (stereo not drawn), the result in experiment [1], in experiment [3], in [4], in experiment [5], in experiment [7] and in experiment [8] was inactive. In addition, the IC50 in [2] is 14 nM; in [6] it was 42 nM; in experiment [9] it was 0.14 nM.
Regarding `CCCCCCCCCSP1(=O)OCc2ccccc2O1` (stereo not drawn), the IC50 in experiment [6] worked out at 0.15 nM; in [9] it was 0.31 nM.
For the molecule `CCCCCCCCS(=O)(=O)F`, the outcome in [1], in experiment [3], in [4], in experiment [5], in experiment [7] and in experiment [8] was Active. In addition, the half-inhibitory concentration (IC50) in experiment [6] was determined as 1.9 nM; in experiment [9], 140 nM.
Consider `CCCCCCCCCCCCP(=O)(Oc1ccc([N+](=O)[O-])cc1)OC(C)C` (stereo not drawn), for which the values for the IC50 in experiment [2], in [6] and in experiment [9] were 12 nM, 3 nM and 0.28 nM, respectively.
For the molecule `CCCCCCCCCCCCP(=O)(OCC)Oc1ccc(C#N)cc1` (stereo not drawn), the outcome in experiment [1], in [3], in [4], in [5], in experiment [7] and in experiment [8] was Active. Also, the IC50 in experiment [2] came to 4 nM; in experiment [6], 12 nM; in experiment [9], 0.07 nM.
As for `CCOP(=O)(OCC)Oc1nc(Cl)c(Cl)cc1Cl`, the Bmax in [10] was found to be 0.17 pmol/mg. In experiment [11], the outcome was inactive.
With `CCOP(=O)(OCC)Oc1ccc([N+](=O)[O-])cc1` [PARAOXON], the values for the half-maximal inhibitory concentration (IC50) in experiment [2], in experiment [6] and in experiment [9] were 1200 nM, 540 nM and 2300 nM, respectively.
As to `CCCCCCCCCCCCS(=O)(=O)F` [DODECANESULFONYL FLUORIDE], the result in experiment [1], in experiment [3], in experiment [4], in experiment [5], in [7] and in experiment [8] was Active. For the same molecule, the 50% inhibitory concentration (IC50) in experiment [9] was found to be 200 nM.
